Measured values gathered from unrelated publications.

| Structure (SMILES) | target or system | test | test system | setting | endpoint | value |
| --- | --- | --- | --- | --- | --- | --- |
| NCc1cc2c(cc1F)C(=O)N(C1CCC(=O)NC1=O)C2 (centres unmarked) | – | – | male cynomolgus monkey, plasma | oral, 0.3 mg/kg | half-life | 2.2 h |
| Cc1c(C)c2c(c(C)c1O)CCC(C)(COc1ccc(CC3SC(=O)NC3=O)cc1)O2 (centres unmarked) | THLE-2 | cell growth or viability, MTT | – | 100 µM, 72 h | viability | 9% |
| COc1nc(-c2cccc(-c3ccccc3)c2C)ccc1CNCCNC(=O)CCCCCCCCCCC(=O)N1CCN(CCNC(=O)c2cc3c(=O)n4cccc(C)c4nc3n(CCc3cccs3)c2=N)CC1 | – | – | male Sprague-Dawley rat, plasma | intraperitoneal, 4 mg/kg | Cmax | 300 ng/mL |
| CNS(=O)(=O)c1ccc(Nc2ncc3cc(Cl)c(=O)n(C4CCCC4)c3n2)c(C)c1 | – | – | rat, plasma | oral, 10 mg/kg | bioavailability | 3% |
| CC[C@H](C)[C@H](NC(=O)[C@@H]1CCCN1C(=O)CNC(=O)[C@H](Cc1ccccc1)NC(=O)[C@H](CC(N)=O)NC(=O)[C@H](CC(N)=O)NC(=O)[C@H](CO)NC(=O)[C@H](CO)NC(=O)[C@H](Cc1c[nH]cn1)NC(=O)[C@H](CCCNC(=N)N)NC(=O)[C@H](CC(C)C)NC(=O)[C@H](Cc1ccccc1)NC(=O)[C@H](CCC(=O)O)NC(=O)[C@H](C)NC(=O)[C@H](CC(C)C)NC(=O)[C@H](CCCNC(=N)N)NC(=O)[C@H](CCC(N)=O)NC(=O)[C@@H](NC(=O)[C@H](C)NC(=O)[C@@H]1CSSC[C@H](NC(=O)[C@H](CCCCN)NC(=O)CC[C@H](NC(=O)CCCCCCCCCCCCCCCCCCC(=O)O)C(=O)O)C(=O)N[C@@H](CC(N)=O)C(=O)N[C@@H]([C@@H](C)O)C(=O)N[C@@H](C)C(=O)N[C@@H]([C@@H](C)O)C(=O)N1)[C@@H](C)O)C(=O)N[C@@H](CC(C)C)C(=O)N1CCC[C@H]1C(=O)N1CCC[C@H]1C(=O)N[C@H](C(=O)N[C@@H](CC(N)=O)C(=O)N[C@H](C(=O)NCC(=O)N[C@@H](CO)C(=O)N[C@@H](CC(N)=O)C(=O)N[C@H](C(=O)N1CCC[C@H]1C(N)=O)[C@@H](C)O)C(C)C)[C@@H](C)O | – | – | cynomolgus monkey, plasma | subcutaneous, 20 nmol/kg, single dose | half-life | 62 h |
| C[C@]1(O)CCCN(c2nc(Nc3ccc(S(=O)(=O)N[C@H]4CC[C@H](CN5CCN(c6ccc(C7CCC(=O)NC7=O)c(F)c6)CC5)CC4)cc3F)ncc2C(F)(F)F)C1 (some centres unmarked) | – | – | rat, plasma | oral, 10 mg/kg | bioavailability | 24% |
| CC(=O)Nc1ccc(O)cc1 | THLE-2 | cell growth or viability, MTT | – | 100 µM, 72 h | viability | 29.1% |
| C[C@H]1Oc2cc(cnc2N)-c2c(nn(C)c2C#N)CN(C)C(=O)c2ccc(F)cc21 | – | – | male Sprague-Dawley rat, plasma | oral, 50 mg/kg, single dose | Cmax | 2480 ng/mL |
